Results published in ChEMBL document CHEMBL1275350, “First in class, potent, and orally bioavailable NADPH oxidase isoform 4 (Nox4) inhibitors for the treatment of idiopathic pulmonary fibrosis” (J Med Chem, 2010).

Columns and labels:
[1] = Tmax in Sprague-Dawley rat at 10 mg/kg, po; type: ADME, organism-based; parameters: dose 10 mg/kg, route oral; settings: in vivo
Method in brief: (§1)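 Parallel design in male rats, three per group. Group 1: 5 mg/kg iv in EDPW (10% EtOH, 10% DMA, 30% PG, 50% water). Group 2: 10 mg/kg oral in aqueous 0.5% CMC with 0.25% Tween 20. Carotid cannula blood drawn up to 24 h. Plasma measured by LC/MS/MS (LLOQ 1.00 ng/mL), noncompartmental analysis.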

[2] = AUC (infinity) in Sprague-Dawley rat at 5 mg/kg, iv; type: ADME, organism-based; parameters: time infinity, dose 5 mg/kg, route intravenous; settings: plasma
Method in brief: (§2)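 Parallel design with six male rats: three given 5 mg/kg iv in EDPW (10% EtOH, 10% DMA, 30% PG, 50% water), three given 10 mg/kg orally in aqueous 0.5% CMC with 0.25% Tween 20. Carotid cannula blood sampled up to 24 h. Plasma levels by LC/MS/MS (LLOQ 1.00 ng/mL). Noncompartmental analysis.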

[3] = Half life in Sprague-Dawley rat at 10 mg/kg, po; type: ADME, organism-based; parameters: dose 10 mg/kg, route oral; settings: in vivo; method in brief: as §2
[4] = AUC (infinity) in Sprague-Dawley rat at 10 mg/kg, po; type: ADME, organism-based; parameters: time infinity, dose 10 mg/kg, route oral; settings: plasma; method in brief: as §2
[5] = Half life in Sprague-Dawley rat at 5 mg/kg, iv; type: ADME, organism-based; parameters: dose 5 mg/kg, route intravenous; settings: in vivo; method in brief: as §2
[6] = Oral bioavailability in Sprague-Dawley rat at 10 mg/kg; type: ADME, organism-based; settings: in vivo; method in brief: as §1
[7] = Clearance in Sprague-Dawley rat at 10 mg/kg, po; type: ADME, organism-based; parameters: dose 10 mg/kg, route oral; settings: in vivo; method in brief: as §2
[8] = Intrinsic clearance in human liver microsomes assessed as per mg of protein at 0.5 uM; type: ADME, Microsome
Method in brief: (§3)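 Phase I stability assay in pooled liver microsomes (human: male and female; rat: male Sprague-Dawley). Microsomes at 0.5 mg/mL final in 0.1 M phosphate pH 7.4. Compound 0.5 μM final, 0.25% DMSO. Preincubated at 37 °C, reaction started with 1 mM NADPH. Sampled at 0, 5, 15, 30 and 45 min, with a 45 min minus-NADPH control. Methanol quench with internal standard, LC/MS-MS, intrinsic clearance calculated.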

[9] = Volume of distribution at steady state in Sprague-Dawley rat at 5 mg/kg, iv; type: ADME, organism-based; parameters: dose 5 mg/kg, route intravenous; settings: in vivo, read-out: Vdss; method in brief: as §1
[10] = Permeability across human Caco-2 cell membrane at 10 uM after 2 hrs; type: ADME, cell-based
Method in brief: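 Caco-2 monolayers grown 20 days in DMEM, used when TEER >800 Ω·cm2. Dosed at 10 μM final in HBSS pH 6.5 with 1% DMSO, apical-to-basolateral and basolateral-to-apical. Incubated 2 h at 37 °C, both compartments sampled, LC-MS/MS with five-point calibration. Papp = (dQ/dt)/(C0A).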

[11] = Intrinsic clearance in Sprague-Dawley rat liver microsomes assessed per mg of protein at 0.5 uM; type: ADME, Microsome; method in brief: as §3
[12] = Cmax in Sprague-Dawley rat at 10 mg/kg, po; type: ADME, organism-based; parameters: dose 10 mg/kg, route oral; settings: in vivo; method in brief: as §2
NADPH oxidase 4 = molecular target: T1, NADPH oxidase 4 (Homo sapiens, UniProt Q9NPH5); assay: Inhibition of human NOX4 overexpressed in T-REx-293 cell membrane assessed as ROS production by cell free assay in presence of NADPH; settings: in the assay text read “T-REx-293 cell membrane” for “human PMN cell membrane”
T1 sequence (Q9NPH5 whole entry): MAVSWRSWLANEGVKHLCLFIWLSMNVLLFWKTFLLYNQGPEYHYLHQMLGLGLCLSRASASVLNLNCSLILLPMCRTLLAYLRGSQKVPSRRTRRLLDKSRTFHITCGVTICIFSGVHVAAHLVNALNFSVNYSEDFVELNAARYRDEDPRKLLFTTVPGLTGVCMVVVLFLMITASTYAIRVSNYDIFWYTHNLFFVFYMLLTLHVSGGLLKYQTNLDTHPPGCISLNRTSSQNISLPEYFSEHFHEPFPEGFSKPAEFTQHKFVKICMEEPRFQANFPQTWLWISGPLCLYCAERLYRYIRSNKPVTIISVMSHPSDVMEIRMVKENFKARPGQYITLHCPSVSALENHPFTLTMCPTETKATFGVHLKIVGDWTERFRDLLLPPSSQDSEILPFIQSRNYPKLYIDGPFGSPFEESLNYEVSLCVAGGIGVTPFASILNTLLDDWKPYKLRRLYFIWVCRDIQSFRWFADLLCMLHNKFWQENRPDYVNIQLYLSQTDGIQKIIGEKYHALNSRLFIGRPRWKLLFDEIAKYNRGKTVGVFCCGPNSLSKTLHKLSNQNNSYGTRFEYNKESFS
Method in brief: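 hNOX4 T-REx-293 cells induced with tetracycline (1 μg/mL, 24 h), sonicated in sucrose/NaCl/EGTA PBS buffer pH 7.4, membranes taken from a sucrose gradient. NADPH-triggered ROS measured by Amplex Red/HRP in PBS, with compound at 1 nM–100 μM, 20 min at 37 °C. Ki by Cheng-Prusoff from ≥3 triplicate experiments.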

[13] = Clearance in Sprague-Dawley rat at 5 mg/kg, iv; type: ADME, organism-based; parameters: dose 5 mg/kg, route intravenous; settings: in vivo; method in brief: as §2
[14] = Cmax in Sprague-Dawley rat at 5 mg/kg, iv; type: ADME, organism-based; parameters: dose 5 mg/kg, route intravenous; settings: in vivo; method in brief: as §2
Cytochrome P450 2C19 = Cytochrome P450 2C19 (Homo sapiens, UniProt P33261); assay: Inhibition of human CYP2C19; type: ADME
Sequence of Cytochrome P450 2C19 (P33261 whole entry, canonical isoform): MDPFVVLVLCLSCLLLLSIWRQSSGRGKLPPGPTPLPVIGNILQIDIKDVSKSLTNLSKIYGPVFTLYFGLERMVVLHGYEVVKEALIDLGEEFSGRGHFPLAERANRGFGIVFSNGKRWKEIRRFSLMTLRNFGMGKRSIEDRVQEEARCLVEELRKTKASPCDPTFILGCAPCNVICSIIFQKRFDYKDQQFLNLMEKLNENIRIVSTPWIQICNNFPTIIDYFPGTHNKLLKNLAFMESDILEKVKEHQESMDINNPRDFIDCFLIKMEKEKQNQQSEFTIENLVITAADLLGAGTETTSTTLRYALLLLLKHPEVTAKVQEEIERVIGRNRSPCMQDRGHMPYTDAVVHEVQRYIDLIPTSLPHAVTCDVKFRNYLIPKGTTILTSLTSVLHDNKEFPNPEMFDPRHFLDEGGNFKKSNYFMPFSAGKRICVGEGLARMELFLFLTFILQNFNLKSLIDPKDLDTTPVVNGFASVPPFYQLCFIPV
Method in brief: (§4)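 Recombinant human CYP isoforms with isoform-specific probe substrates and NADPH. Compound at 0.1–25 μM, final DMSO 0.3%. Metabolites measured by mass spectrometry, except CYP1A2, which used a fluorescent metabolite. IC50 derived from the decrease in metabolite formation compared with vehicle control.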

Cytochrome P450 2C9 = Cytochrome P450 2C9 (Homo sapiens, UniProt P11712); assay: Inhibition of human CYP2C9; type: ADME; method in brief: as §4
Sequence of Cytochrome P450 2C9 (P11712 whole entry): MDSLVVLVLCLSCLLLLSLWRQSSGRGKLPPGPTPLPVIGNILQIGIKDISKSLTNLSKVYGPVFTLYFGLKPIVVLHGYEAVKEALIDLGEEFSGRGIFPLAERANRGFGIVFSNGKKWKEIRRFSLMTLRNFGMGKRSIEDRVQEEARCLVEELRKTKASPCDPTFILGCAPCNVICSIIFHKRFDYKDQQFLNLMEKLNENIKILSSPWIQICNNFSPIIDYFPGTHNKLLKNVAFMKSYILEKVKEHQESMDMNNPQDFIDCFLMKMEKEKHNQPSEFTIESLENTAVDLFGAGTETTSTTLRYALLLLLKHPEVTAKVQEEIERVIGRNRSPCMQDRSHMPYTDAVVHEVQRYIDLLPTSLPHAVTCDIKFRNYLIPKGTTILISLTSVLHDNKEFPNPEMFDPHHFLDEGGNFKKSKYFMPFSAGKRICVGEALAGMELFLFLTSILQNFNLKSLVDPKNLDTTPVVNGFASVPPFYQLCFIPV

Cytochrome P450 3A4 = Cytochrome P450 3A4 (Homo sapiens, UniProt P08684); assay: Inhibition of human CYP3A4; type: ADME; method in brief: as §4
Sequence of Cytochrome P450 3A4 (P08684 whole entry): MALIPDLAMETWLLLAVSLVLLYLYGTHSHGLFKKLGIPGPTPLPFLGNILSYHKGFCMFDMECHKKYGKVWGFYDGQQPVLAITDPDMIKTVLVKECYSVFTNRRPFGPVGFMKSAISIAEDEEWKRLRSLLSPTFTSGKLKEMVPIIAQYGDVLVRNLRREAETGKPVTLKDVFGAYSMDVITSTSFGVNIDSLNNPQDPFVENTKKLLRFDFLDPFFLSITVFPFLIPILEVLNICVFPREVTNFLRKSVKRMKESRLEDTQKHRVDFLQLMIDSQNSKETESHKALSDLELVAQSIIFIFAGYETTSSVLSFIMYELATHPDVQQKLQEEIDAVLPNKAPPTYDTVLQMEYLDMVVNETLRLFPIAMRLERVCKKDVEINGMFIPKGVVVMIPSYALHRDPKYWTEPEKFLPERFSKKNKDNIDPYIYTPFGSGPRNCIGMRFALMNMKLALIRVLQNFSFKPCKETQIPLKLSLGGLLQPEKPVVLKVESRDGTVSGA

Cytochrome P450 2C8 = Cytochrome P450 2C8 (Homo sapiens, UniProt P10632); assay: Inhibition of human CYP2C8; type: ADME; method in brief: as §4
Sequence of Cytochrome P450 2C8 (P10632 whole entry): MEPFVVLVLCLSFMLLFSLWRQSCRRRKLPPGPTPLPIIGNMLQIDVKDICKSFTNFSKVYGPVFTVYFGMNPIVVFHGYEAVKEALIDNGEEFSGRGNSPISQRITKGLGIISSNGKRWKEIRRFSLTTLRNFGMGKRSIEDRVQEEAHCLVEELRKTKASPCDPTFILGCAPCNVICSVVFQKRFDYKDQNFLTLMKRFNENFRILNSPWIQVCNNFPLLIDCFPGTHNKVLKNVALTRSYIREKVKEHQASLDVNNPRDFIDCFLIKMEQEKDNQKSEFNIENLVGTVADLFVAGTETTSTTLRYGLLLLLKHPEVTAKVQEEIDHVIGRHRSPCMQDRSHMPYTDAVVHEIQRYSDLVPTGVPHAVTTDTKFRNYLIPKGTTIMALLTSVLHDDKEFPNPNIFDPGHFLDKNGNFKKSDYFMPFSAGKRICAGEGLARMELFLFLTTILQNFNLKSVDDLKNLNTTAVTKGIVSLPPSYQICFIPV

[15] = molecular target: Xanthine dehydrogenase/oxidase (Homo sapiens, UniProt P47989); assay: Inhibition of xanthine oxidase by in vitro enzymatic assay in presence of xanthine
Sequence of Xanthine dehydrogenase/oxidase (P47989 whole entry): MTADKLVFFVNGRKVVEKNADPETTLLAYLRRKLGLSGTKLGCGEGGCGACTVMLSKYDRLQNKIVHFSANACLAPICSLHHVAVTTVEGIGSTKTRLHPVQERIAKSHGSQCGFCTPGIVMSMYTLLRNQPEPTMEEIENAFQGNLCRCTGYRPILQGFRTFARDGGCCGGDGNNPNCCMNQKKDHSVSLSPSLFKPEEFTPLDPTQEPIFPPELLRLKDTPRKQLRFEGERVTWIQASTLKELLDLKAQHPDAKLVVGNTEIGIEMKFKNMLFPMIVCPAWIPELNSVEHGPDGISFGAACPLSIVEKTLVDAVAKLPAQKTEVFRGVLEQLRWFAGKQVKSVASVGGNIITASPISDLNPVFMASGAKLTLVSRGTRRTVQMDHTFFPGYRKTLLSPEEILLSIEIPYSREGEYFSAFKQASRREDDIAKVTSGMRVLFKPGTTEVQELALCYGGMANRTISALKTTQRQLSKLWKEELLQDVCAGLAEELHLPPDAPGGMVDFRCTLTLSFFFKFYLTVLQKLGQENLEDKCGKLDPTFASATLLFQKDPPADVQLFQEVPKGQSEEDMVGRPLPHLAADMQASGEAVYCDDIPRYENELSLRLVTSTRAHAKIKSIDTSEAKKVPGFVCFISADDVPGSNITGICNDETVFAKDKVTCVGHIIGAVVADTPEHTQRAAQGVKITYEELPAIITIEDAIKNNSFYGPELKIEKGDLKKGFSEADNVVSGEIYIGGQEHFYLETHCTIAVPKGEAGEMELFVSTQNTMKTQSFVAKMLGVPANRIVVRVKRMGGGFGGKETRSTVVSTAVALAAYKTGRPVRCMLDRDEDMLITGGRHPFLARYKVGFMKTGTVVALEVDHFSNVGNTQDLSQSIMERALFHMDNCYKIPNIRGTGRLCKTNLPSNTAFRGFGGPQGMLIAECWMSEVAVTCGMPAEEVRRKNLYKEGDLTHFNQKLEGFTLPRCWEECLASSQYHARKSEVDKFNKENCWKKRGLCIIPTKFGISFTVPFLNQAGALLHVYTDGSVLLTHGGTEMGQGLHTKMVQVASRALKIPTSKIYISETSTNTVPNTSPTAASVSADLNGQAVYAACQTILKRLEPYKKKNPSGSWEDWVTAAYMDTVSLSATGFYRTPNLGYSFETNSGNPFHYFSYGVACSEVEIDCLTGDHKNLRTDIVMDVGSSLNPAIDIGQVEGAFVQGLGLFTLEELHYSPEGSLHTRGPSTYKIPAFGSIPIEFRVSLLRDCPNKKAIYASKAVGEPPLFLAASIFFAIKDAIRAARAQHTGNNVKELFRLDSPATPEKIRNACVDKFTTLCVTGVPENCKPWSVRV
Method in brief: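 Cell-free Amplex Red read-out: xanthine oxidase incubated in PBS with Amplex Red, HRP and cofactors; ROS production started by adding xanthine. Compound at rising concentrations from 1 nM to 100 μM, 20 min at 37 °C, then read on a plate reader. Background taken without enzyme or without agonist. Ki by Cheng-Prusoff, mean of at least three experiments run in triplicate.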

[16] = Tmax in Sprague-Dawley rat at 1 mg/kg, iv; type: ADME, organism-based; parameters: dose 1 mg/kg, route intravenous; settings: in vivo
Rattus norvegicus = assay: Hepatic blood flow in Sprague-Dawley rat at 5 mg/kg, iv; type: ADME, organism-based, Liver; parameters: dose 5 mg/kg, route intravenous; settings: in vivo
[17] = Clearance in Sprague-Dawley rat at 1 mg/kg, iv; type: ADME, organism-based; parameters: dose 1 mg/kg, route intravenous; settings: in vivo
[18] = AUC (infinity) in Sprague-Dawley rat at 1 mg/kg, iv; type: ADME, organism-based; parameters: time infinity, dose 1 mg/kg, route intravenous; settings: plasma
[19] = Bioavailability in Sprague-Dawley rat at 5 mg/kg, sc; type: ADME, organism-based; settings: in vivo
[20] = Cmax in Sprague-Dawley rat at 5 mg/kg, sc; type: ADME, organism-based; parameters: dose 5 mg/kg, route subcutaneous; settings: in vivo
[21] = Half life in Sprague-Dawley rat at 5 mg/kg, sc; type: ADME, organism-based; parameters: dose 5 mg/kg, route subcutaneous; settings: in vivo
[22] = Tmax in Sprague-Dawley rat at 5 mg/kg, sc; type: ADME, organism-based; parameters: dose 5 mg/kg, route subcutaneous; settings: in vivo
[23] = Volume of distribution at steady state in Sprague-Dawley rat at 1 mg/kg, iv; type: ADME, organism-based; parameters: dose 1 mg/kg, route intravenous; settings: in vivo, read-out: Vdss
NADPH oxidase 2 = NADPH oxidase 2 (Homo sapiens, UniProt P04839); assay: Inhibition of human NOX2 overexpressed in […] cell membrane assessed as ROS production by cell free assay in presence of NADPH
Sequence of NADPH oxidase 2 (P04839 whole entry): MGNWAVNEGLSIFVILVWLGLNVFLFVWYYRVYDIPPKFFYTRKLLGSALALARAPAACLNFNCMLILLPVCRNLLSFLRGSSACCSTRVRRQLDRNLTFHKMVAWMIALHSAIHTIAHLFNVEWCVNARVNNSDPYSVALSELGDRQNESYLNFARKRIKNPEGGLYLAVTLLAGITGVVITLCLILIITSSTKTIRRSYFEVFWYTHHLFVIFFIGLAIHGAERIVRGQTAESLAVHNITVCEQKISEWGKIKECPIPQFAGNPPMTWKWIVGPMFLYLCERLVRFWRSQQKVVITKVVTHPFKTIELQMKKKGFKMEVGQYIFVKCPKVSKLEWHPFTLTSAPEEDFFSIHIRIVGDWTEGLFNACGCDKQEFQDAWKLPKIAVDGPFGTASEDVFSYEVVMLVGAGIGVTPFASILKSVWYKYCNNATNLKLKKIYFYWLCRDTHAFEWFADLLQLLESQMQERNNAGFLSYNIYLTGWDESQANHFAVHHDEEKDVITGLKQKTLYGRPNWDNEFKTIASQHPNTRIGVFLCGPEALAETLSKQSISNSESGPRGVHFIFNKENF
Method in brief: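 Nox2 source: membranes from human polymorphonuclear cells, sonicated and collected at the 17/40% sucrose interface. ROS read by Amplex Red/HRP in PBS after NADPH addition, with compound at 1 nM–100 μM for 20 min at 37 °C. Background taken without membranes or agonist. Ki via Cheng-Prusoff, mean of ≥3 experiments in triplicate.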

[24] = AUC (infinity) in Sprague-Dawley rat at 5 mg/kg, sc; type: ADME, organism-based; parameters: time infinity, dose 5 mg/kg, route subcutaneous; settings: plasma
[25] = Cmax in Sprague-Dawley rat at 1 mg/kg, iv; type: ADME, organism-based; parameters: dose 1 mg/kg, route intravenous; settings: in vivo
[26] = Half life in Sprague-Dawley rat at 1 mg/kg, iv; type: ADME, organism-based; parameters: dose 1 mg/kg, route intravenous; settings: in vivo

| SMILES | Tmax [1] [min] | AUC(0-inf) [2] [ng·h/mL] | half-life [3] [min] | AUC(0-inf) [4] [ng·h/mL] | half-life [5] [min] | bioavailability [6] [%] | CL/F [7] [mL/min/kg] | microsomal CLint at 0.5 µM [8] [µL/min/mg] | Vd [9] [L/kg] | Papp at 2 h, 10 µM [10] [×10⁻⁶ cm/s] | microsomal CLint at 0.5 µM [11] [µL/min/mg] | Cmax [12] [ng/mL] | Ki (NADPH oxidase 4) [nM] | clearance [13] [mL/min/kg] | Cmax [14] [ng/mL] | IC50 (Cytochrome P450 2C19) [µM] | IC50 (Cytochrome P450 2C9) [nM] | other results |
| --- | --- | --- | --- | --- | --- | --- | --- | --- | --- | --- | --- | --- | --- | --- | --- | --- | --- | --- |
| O=c1c2c(CN3CCCC3)n(CCc3ccccn3)c(=O)cc2[nH]n1-c1ccc(F)cc1Cl | 19.8 | 3130 | 67.8 | 2430 | 198 | 39 | 73.2 | 45.4 | 1.49 | 7.3 | 62.3 | 2830 | 114 | 26.8 | 6190 | – | – | – |
| O=c1c2c(COCc3ccccc3)n(Cc3cnccn3)c(=O)cc2[nH]n1-c1ccccc1Cl | 15 | 15400 | 143 | 8930 | 188 | 29 | 20 | 32.4 | 0.35 | 78.6 | 49.5 | 6080 | 95 | 5.5 | 36800 | – | – | – |
| COCCCn1c(CN(C)Cc2ccccc2)c2c(=O)n(-c3ccc(F)cc3Cl)[nH]c2cc1=O | – | – | – | – | – | – | – | 96.4 | – | 39.9 | 248 | – | 165 | – | – | 13 | 900 | – |
| CN(Cc1c2c(=O)n(-c3ccccc3Cl)[nH]c2cc(=O)n1Cc1ccncc1)c1ccccc1 | – | – | – | – | – | – | – | 76.3 | – | 4.6 | 78 | – | 151 | – | – | 6.5 | 4100 | IC50 (Cytochrome P450 3A4): 1100 nM; IC50 (Cytochrome P450 2C8): 3.6 µM |
| Cc1c2c(=O)n(-c3ccccc3)[nH]c2cc(=O)n1Cc1cccnc1 | 15 | – | 72 | 417 | – | 22 | – | – | – | 79.2 | 97.1 | 575 | 373 | – | – | – | – | Ki [15]: > 30 µM; Tmax [16]: 4.8 min; QH (Rattus norvegicus): 3.3 L/h/kg; clearance [17]: 85.2 mL/min/kg; AUC(0-inf) [18]: 196 ng·h/mL; bioavailability [19]: 87%; Cmax [20]: 678 ng/mL; half-life [21]: 42 min; Tmax [22]: 30 min; Vd [23]: 2.36 L/kg; Ki (NADPH oxidase 2): 4.72 µM; AUC(0-inf) [24]: 815 ng·h/mL; Cmax [25]: 271 ng/mL; half-life [26]: 24 min |
| Cn1c(COc2ccc(F)cc2)c2c(=O)n(-c3ccccc3Cl)[nH]c2cc1=O | 70.2 | 6530 | 182 | 3630 | 208 | 28 | 48.7 | 49.3 | 0.8 | 35.5 | 125 | 558 | 114 | 12.8 | 30400 | – | – | – |
